Test results: ChEMBL document CHEMBL1155278, “3,4-Diaryl-isoxazoles and -imidazoles as potent dual inhibitors of p38alpha mitogen activated protein kinase and casein kinase 1delta” (J Med Chem, 2009)
Active and inactive are the calls of the source. The calls are words filed in the database; no cut-off is given here.

Columns and labels:
[1] = biological target: Mitogen-activated protein kinase 10 (Homo sapiens) (UniProt P53779); assay: Inhibition of JNK3 at 10 uM by Cherenkov counting in presence of 20 uM ATP
Chain of Mitogen-activated protein kinase 10 (Homo sapiens) (P53779 whole entry, canonical isoform): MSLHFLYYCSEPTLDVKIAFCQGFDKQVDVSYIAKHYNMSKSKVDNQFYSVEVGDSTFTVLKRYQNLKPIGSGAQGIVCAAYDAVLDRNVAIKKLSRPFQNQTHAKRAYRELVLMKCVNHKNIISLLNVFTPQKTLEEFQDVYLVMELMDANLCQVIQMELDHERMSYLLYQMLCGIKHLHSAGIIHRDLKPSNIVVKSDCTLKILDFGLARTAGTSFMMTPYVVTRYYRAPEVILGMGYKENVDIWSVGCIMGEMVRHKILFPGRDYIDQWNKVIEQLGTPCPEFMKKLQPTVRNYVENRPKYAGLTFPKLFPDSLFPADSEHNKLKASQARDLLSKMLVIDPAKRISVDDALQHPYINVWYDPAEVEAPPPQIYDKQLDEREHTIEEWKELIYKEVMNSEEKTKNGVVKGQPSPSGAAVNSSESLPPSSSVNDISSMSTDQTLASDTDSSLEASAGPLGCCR

[2] = biological target: T1, Casein kinase I isoform delta (Homo sapiens, UniProt P48730); assay: Inhibition of CK1delta by Cherenkov counting in presence of 20 uM ATP
Target sequence in this assay (P48730 whole entry, canonical isoform): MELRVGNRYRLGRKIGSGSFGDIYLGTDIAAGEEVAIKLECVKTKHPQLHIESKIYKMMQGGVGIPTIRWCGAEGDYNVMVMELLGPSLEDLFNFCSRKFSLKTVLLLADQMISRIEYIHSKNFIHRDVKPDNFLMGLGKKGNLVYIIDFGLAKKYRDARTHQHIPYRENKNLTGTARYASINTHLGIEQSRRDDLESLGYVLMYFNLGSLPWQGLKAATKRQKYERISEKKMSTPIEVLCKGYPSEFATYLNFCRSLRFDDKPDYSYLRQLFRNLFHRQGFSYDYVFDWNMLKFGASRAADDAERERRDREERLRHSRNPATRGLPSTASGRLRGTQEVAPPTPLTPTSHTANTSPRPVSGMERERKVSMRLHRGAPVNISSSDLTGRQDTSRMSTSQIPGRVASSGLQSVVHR

[3] = biological target: Mitogen-activated protein kinase 9 (Homo sapiens) (UniProt P45984); assay: Inhibition of JNK2 at 10 uM by Cherenkov counting in presence of 20 uM ATP
Chain of Mitogen-activated protein kinase 9 (Homo sapiens) (P45984 whole entry, looked up): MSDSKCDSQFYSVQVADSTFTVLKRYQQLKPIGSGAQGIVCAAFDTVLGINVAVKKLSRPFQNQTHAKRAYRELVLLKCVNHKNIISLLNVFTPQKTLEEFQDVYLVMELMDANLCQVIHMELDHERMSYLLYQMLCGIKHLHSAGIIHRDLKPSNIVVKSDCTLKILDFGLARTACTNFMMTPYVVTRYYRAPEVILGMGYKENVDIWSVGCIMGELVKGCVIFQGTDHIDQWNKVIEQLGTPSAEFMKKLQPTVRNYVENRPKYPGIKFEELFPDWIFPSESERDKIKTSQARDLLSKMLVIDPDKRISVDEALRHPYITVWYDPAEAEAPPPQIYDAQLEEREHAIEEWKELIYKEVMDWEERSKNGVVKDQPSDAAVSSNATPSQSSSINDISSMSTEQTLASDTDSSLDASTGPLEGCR

[4] = Cell cycle arrest in human AC1-M88 cells assessed as accumulation at S phase at 0.26 uM after 48 hrs by propidium iodide staining-based FACS analysis; type: functional
[5] = biological target: T2, Dual specificity tyrosine-phosphorylation-regulated kinase 3 (Homo sapiens) (UniProt O43781); assay: Inhibition of DYRK3 assessed as residual activity at 0.1 uM by Cherenkov counting relative to control in presence of 5 uM ATP
T2 sequence (whole entry): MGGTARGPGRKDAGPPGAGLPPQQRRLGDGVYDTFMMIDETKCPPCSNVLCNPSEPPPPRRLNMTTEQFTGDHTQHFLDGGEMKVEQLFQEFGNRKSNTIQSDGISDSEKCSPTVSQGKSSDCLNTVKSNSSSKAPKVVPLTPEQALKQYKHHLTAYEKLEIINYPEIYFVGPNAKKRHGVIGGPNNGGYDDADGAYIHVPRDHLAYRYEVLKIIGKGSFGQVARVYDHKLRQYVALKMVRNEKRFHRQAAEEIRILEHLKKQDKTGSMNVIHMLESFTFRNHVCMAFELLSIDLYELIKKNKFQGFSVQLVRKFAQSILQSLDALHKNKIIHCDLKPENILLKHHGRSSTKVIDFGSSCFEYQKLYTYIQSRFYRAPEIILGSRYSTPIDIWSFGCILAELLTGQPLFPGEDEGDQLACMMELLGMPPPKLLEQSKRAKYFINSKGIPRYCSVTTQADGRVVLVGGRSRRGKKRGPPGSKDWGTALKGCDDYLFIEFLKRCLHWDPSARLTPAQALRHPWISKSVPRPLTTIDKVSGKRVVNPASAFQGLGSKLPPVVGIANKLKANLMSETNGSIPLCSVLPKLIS
Procedure, shortened: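 Single-concentration screen at 0.1 µM across a panel of 76 protein kinases. Each kinase was run at an ATP concentration approximating its ATP Km. Results are % mean residual activity versus control assays without compound (n = 3 ± SD).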

[6] = Cell cycle arrest in human AC1-M88 cells assessed as accumulation at G1 phase at 0.26 uM after 48 hrs by propidium iodide staining-based FACS analysis; type: functional
Procedure, shortened: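 AC1-M88 cells (extravillous trophoblast fused with the Jeg-3 choriocarcinoma mutant AC1-1) were grown in DMEM/F-12 with 10% FCS at 37 °C in humidified 5% CO2. Cells were exposed to compound for 48 h alongside a DMSO control (0.004% final), then fixed and stained with propidium iodide. Cell cycle was read by flow cytometry with the Cycle Test Plus kit.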

[7] = biological target: Casein kinase I isoform delta (Rattus norvegicus) (UniProt Q06486); assay: Inhibition of GST-fused rat CK1delta at 10 nM by Cherenkov counting in presence of 20 uM ATP
Chain of Casein kinase I isoform delta (Rattus norvegicus) (Q06486 whole entry, looked up, the tested form may be a part, canonical isoform): as the sequence (P48730 whole entry, canonical isoform) above, with I381V counted along it

[8] = Cell cycle arrest in human AC1-M88 cells assessed as accumulation at subG1 phase at 0.26 uM after 48 hrs by propidium iodide staining-based FACS analysis; type: functional
[9] = Cell cycle arrest in human AC1-M88 cells assessed as accumulation at G2 phase at 0.26 uM after 48 hrs by propidium iodide staining-based FACS analysis; type: functional
[10] = test system: Casein kinase I isoform delta (Rattus norvegicus), Q06486 [M82F]; assay: Inhibition of GST-fused rat CK1delta M82F mutant at 10 nM by Cherenkov counting in presence of 20 uM ATP
Chain of Casein kinase I isoform delta (Rattus norvegicus), Q06486 [M82F] (Q06486 whole entry M82F, the tested form may be a part, canonical isoform): as the sequence (P48730 whole entry, canonical isoform) above, with M82F, I381V counted along it

[11] = biological target: T1, Casein kinase I isoform delta; assay: Inhibition of recombinant CK1delta kinase domain at 10 nM by ATP competitive binding assay
Target sequence in this assay (P48730 whole entry, looked up, canonical isoform): as the sequence (P48730 whole entry, canonical isoform) above

[12] = biological target: T1, Casein kinase I isoform delta; assay: Inhibition of recombinant CK1delta kinase domain at 10 nM by ATP competitive binding assay
Target sequence in this assay (P48730 whole entry, looked up, canonical isoform): as the sequence (P48730 whole entry, canonical isoform) above

[13] = biological target: Casein kinase I isoform delta (Rattus norvegicus) (UniProt Q06486); conditions: 5 nM
[14] = test system: Casein kinase I isoform delta (Rattus norvegicus), Q06486 [M82F]; conditions: 5 nM
[15] = Cell cycle arrest in human AC1-M88 cells assessed as accumulation at G2 phase at 0.38 uM after 48 hrs by propidium iodide staining-based FACS analysis; type: functional
[16] = Cell cycle arrest in human AC1-M88 cells assessed as accumulation at S phase at 0.38 uM after 48 hrs by propidium iodide staining-based FACS analysis; type: functional
[17] = Cell cycle arrest in human AC1-M88 cells assessed as accumulation at G1 phase at 0.38 uM after 48 hrs by propidium iodide staining-based FACS analysis; type: functional
[18] = Cell cycle arrest in human AC1-M88 cells assessed as accumulation at subG1 phase at 0.38 uM after 48 hrs by propidium iodide staining-based FACS analysis; type: functional
[19] = biological target: T1, Casein kinase I isoform delta; assay: Inhibition of recombinant CK1delta kinase domain at 5 nM by ATP competitive binding assay
Target sequence in this assay (P48730 whole entry, looked up, canonical isoform): as the sequence (P48730 whole entry, canonical isoform) above

Compound | inhibition [1] | IC50 [2] | inhibition [3] | Activity [4] | Activity [5] | Activity [6] | inhibition [7] | Activity [8] | Activity [9] | inhibition [10] | inhibition [11] | inhibition [12] | inhibition [13] | inhibition [14] | Activity [15] | Activity [16] | Activity [17] | Activity [18] | inhibition [19]
CC(C)c1onc(-c2ccc(F)cc2)c1-c1ccncc1 | 72% | 0.23 µM | 87% | – | – | – | – | – | – | – | – | – | – | – | – | – | – | – | –
COc1ccc(/C=C/C(=O)Nc2cc(-c3[nH]c([S+](C)[O-])nc3-c3ccc(F)cc3)ccn2)c(OC)c1 (stereo not given) | – | – | – | 3.95% | 90% | 12% | Active | 77.1% | 5.32% | inactive | 10% | 10% | – | – | – | – | – | – | –
COc1ccc(/C=C/C(=O)Nc2cc(-c3[nH]c(SC)nc3-c3ccc(F)cc3)ccn2)c(OC)c1 | – | – | – | – | 104% | – | – | – | – | – | – | – | Active | inactive | 3.08% | 2.41% | 6.3% | 87.1% | 18%
